Screening data as filed in PubChem BioAssay.
Only some compounds are listed: those with a hit (about 2.1% of all), similar ones and a draw of the others.
IMP-1 inh-1: blocks Pseudomonas aeruginosa IMP-1 metallo-beta-lactamase; purified IMP-1, nitrocefin hydrolysis, epi-absorbance fluorescence; AID 1556; hit rate 0.45% among 290,000; inhibition, % at 5.6 µM;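 active = inhibition above the mean plus 3 SD of all compounds in the same screening run, cut at about 4.5% in these data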;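 note: 0% = IMP-1 with DMSO and 100% = DMSO wells lacking enzyme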
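System: purified IMP-1 / Input: IMP-1 dispensed at 0.2 nM / Medium: 50 mM HEPES pH 7.1, 50 µM ZnSO4, 0.05% Brij 35 / Timing: 15 min enzyme–compound preincubation, then 25 min nitrocefin reaction, 25 °C / Technique: plate fluorescence quenching by hydrolysis product, ex 480/em 530 nm / Repeats: singlicate testing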
CRFBP-R2 agonist: agonists of human CRF-binding protein/CRF-R2 receptor complex | HEK293 CRF-R2/CRF-BP, calcium dye fluorescence (FLIPR); percent of saturating CRF peptide response | activation, % at 13.2 µM | hit rate 0.46% among 350,000 | AID 588473;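 active = activation of at least 50%, plus an integration ratio under a set limit after plate pattern correction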;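 note: plate controls were neutral control wells without compound for no effect and CRF at EC100 for full effect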
CRFBP-R2 block: antagonists of CRF-binding protein/CRF-R2 receptor complex; HEK293 CRF-R2/CRF-BP, CRF-induced calcium fluorescence; inhibition, % at 11.8 µM; hit rate 0.59% among 350,000;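 active = inhibition of the ligand-induced calcium signal above about 50% at the single tested concentration, limit read from the data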
TRPML3 agonist: human mucolipin-3 channel agonism. Q8TDD5. HEK293 TRPML3-YFP, Fluo-8 calcium fluorescence; 100% = the carbachol control signal. hit rate 0.29% among 220,000. activation, % at 3 µM;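 active = activation above its plate's cutoff, the mean activation of the plate's test wells plus 3 SD, cut at about 12% in these data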;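 note: 0% = DMSO only wells and 100% = carbachol wells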
Target sequence (Q8TDD5 whole entry, looked up): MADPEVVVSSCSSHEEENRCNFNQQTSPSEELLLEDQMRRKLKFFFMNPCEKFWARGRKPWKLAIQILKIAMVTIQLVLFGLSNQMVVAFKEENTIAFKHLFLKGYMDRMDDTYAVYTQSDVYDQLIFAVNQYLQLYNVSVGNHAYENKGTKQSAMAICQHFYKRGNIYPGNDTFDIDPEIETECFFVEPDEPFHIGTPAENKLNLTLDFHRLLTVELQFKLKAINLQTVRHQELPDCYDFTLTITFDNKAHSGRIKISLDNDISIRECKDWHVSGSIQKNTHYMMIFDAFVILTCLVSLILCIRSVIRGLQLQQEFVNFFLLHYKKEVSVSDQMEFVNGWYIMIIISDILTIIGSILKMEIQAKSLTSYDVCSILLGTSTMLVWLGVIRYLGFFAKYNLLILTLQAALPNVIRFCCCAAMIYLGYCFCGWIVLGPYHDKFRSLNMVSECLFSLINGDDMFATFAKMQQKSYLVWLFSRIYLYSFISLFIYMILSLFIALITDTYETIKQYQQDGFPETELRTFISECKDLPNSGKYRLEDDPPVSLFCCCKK
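Test system – HEK293 line with stable expression of human TRPML3-YFP channel · Control set – carbachol 87 µM final as high control (100%), DMSO as low control (0%) · Signal – Fluo-8 calcium dye fluorescence, ex 470-495, em 515-575 nm · Incubation – 1-h 37 °C dye load, 5-s basal, 120-s post-compound reads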
VIM-2 inhibitor: blocks Pseudomonas aeruginosa VIM-2 metallo-beta-lactamase; hit rate 0.89% among 290,000; purified VIM-2, nitrocefin hydrolysis, epi-absorbance fluorescence; inhibition, % at 5.6 µM;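 active = inhibition above the mean of all tested compounds plus 3 SD, cutoff set per screening run, cut at about 7.5% in these data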;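 note: red hydrolysis product quenches plate fluorescence so inhibitors raise well fluorescence; 0% = enzyme with DMSO and 100% = DMSO without enzyme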
zfTRPN1 agonist: zebrafish TRPN1 (NompC) channel agonism; activation, % at 3 µM; AID 1424; hit rate 0.18% among 220,000; HEK293 zebrafish TRPN1-YFP, Fluo-8 calcium fluorescence; 100% = response to 87 µM carbachol;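 active = activation above its plate's cutoff, the mean activation of test wells on that plate plus 3 SD, cut at about 19% in these data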;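 note: 0% = DMSO alone and 100% = 87 µM carbachol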
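Material – zebrafish TRPN1-YFP in HEK293 cells · Doses – 3 µM single point · Schedule – dye 1 h 37 °C plus 30 min RT · Signal – Fluo-8 calcium fluorescence, excitation 470-495 nm, emission 515-575 nm · Read-out – % activation versus carbachol response · Control set – carbachol high, DMSO low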
IMP-1 inh-2: selectivity counter-screen for VIM-2 inhibitors: IMP-1 metallo-beta-lactamase inhibitors | shares compounds with VIM-2 inhibitor | purified IMP-1, nitrocefin hydrolysis, epi-absorbance fluorescence | inhibition, % at 5.6 µM | 1,300 tested, under 10 active | AID 1856; call rule not given here;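 note: 0% = enzyme with vehicle and 100% = vehicle without enzyme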
VIM-2 FRET inh: inhibits VIM-2 in FRET assay to exclude epi-absorbance artifacts. shares compounds with VIM-2 inhibitor. purified VIM-2, CCF2 FRET substrate hydrolysis. inhibition, % at 5.6 µM. hit rate 23% among 1,300;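 active = inhibition above the mean of all tested compounds plus 3 SD, cut at about 19% in these data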;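 note: 0% = VIM-2 plus DMSO and 100% = no enzyme wells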
TEM-1 inh: TEM-1 inhibition, counter-screen for VIM-2 inhibitors | inhibition, % at 5.6 µM | Purified TEM-1, nitrocefin hydrolysis, epi-absorbance fluorescence | hit rate 3% among 1,300 | AID 1866 | shares compounds with VIM-2 inhibitor;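 active = inhibition above that campaign's mean inhibition plus 3 SD, cut at about 0.46% in these data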;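 note: 0% = TEM-1 with DMSO and 100% = TEM-1 with 100 µM potassium clavulanate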
VIM-2 confirm 2: confirmation of P. aeruginosa VIM-2 metallo-beta-lactamase inhibitors | shares compounds with VIM-2 inhibitor | purified VIM-2, nitrocefin hydrolysis, epi-absorbance | inhibition, % at 5.6 µM | hit rate 96% among 1,300 | AID 2187;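 active = inhibition of the VIM-2 beta-lactamase enzyme above about 11% from the earlier first-round screen, limit read from the data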;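 note: 0% = VIM-2 with DMSO and 100% = buffer wells without enzyme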
Numbers without * were called inactive; nt = no result given.

SMILES	IMP-1 inh-1	CRFBP-R2 agonist	CRFBP-R2 block	TRPML3 agonist	VIM-2 inhibitor	zfTRPN1 agonist	IMP-1 inh-2	VIM-2 FRET inh	TEM-1 inh	VIM-2 confirm 2
CCn1c(=O)c2cc(C(=O)NCCN(C)C)sc2c2ccccc21	-1	-3	-1	nt	13*	nt	-2	1	-5	20*
CSCCC(N=C1NS(=O)(=O)c2ccccc21)C(=O)N1CCCC(C(N)=O)C1 (stereo not drawn)	nt	0	-2	nt	nt	nt	nt	nt	nt	nt
O=C(COc1ccc2c3c(c(=O)oc2c1)CCC3)NCc1cccnc1	-3	-1	-5	nt	17*	nt	-3	-1	-6	27*
O=C1Nc2ccc(Br)cc2/C1=C/c1ccc(C(=O)O)cc1	-3	nt	nt	nt	0	nt	nt	nt	nt	nt
CC#CCCCC(=O)Nc1ccc(C(=O)O)cc1	-2	4	-31	0	-3	-1	nt	nt	nt	nt
Cc1c(OC(C)C(=O)NC2CC(C)(C)NC(C)(C)C2)ccc2c3c(c(=O)oc12)CCC3 (stereo not drawn)	1	0	-3	nt	26*	nt	-2	-2	-12	37*
CC1CCN(CCCNC(=O)c2cc3c(=O)n(C)c4ccccc4c3n2C)CC1	-3	0	1	0	21*	0	-2	2	-7	31*
C[C@H]1CN([C@@H](C)CO)C(=O)CCCn2nncc2CO[C@H]1CN(C)C(=O)Nc1ccnc(N2CCOCC2)c1	nt	1	-14	nt	nt	nt	nt	nt	nt	nt
CC1CC(C)CN(C(=O)c2cc(S(=O)(=O)N3CCCCC3)ccc2Cl)C1 (stereo not drawn)	nt	-1	29	nt	nt	nt	nt	nt	nt	nt
CN(/N=C/c1cccc(Br)c1)C1=NS(=O)(=O)c2ccccc21	-2	1	-12	nt	16*	nt	-3	-3	-8	23*
COc1ccc(-c2cc(C(F)(F)F)nc(N3CCN(C)CC3)n2)cc1	-4	-1	-46	0	17*	1	-2	36*	-7	25*
CCn1cc(C(=O)NCCCN(C)C)c(=O)c2cc(F)c(N3CCN(C)CC3)cc21	-7	0	-3	0	21*	-1	-3	4	-5	36*
Cc1cc([N+](=O)[O-])c(C)cc1-c1ccc(/C=N/n2cnnc2)o1	-3	1	4	nt	44*	nt	-1	-1	-5	50*
Cn1cccc2[nH]c(=O)nc1-2	-3	1	-6	1	-1	2	nt	nt	nt	nt
COc1cc(OC)c(C(=O)OC(C)C(=O)NCc2ccc3c(c2)OCO3)cc1OC (stereo not drawn)	nt	1	2	nt	nt	nt	nt	nt	nt	nt
CCC(=O)c1ccc(OCC(=O)OCC(=O)Nc2cccc(S(=O)(=O)N3CCOCC3)c2)cc1	nt	-2	-6	nt	nt	nt	nt	nt	nt	nt
CCCSc1nc(C)cc(C)c1S(=O)(=O)c1ccccc1C	-1	-2	20	4	-1	-1	nt	nt	nt	nt
CCCCN(CC)CCCNC(=O)c1cc2c(=O)n(C)c3ccccc3c2n1C	-4	-1	1	1	25*	1	-3	-1	-6	30*
CC(=O)N1CCN(c2ccc(NC(=O)c3ccccc3Cl)cc2)CC1	-3	0	8	nt	-1	nt	nt	nt	nt	nt
COc1ccccc1-c1n[nH]c(=S)n1Cc1ccco1	-4	nt	nt	0	16*	-2	-3	47*	-7	29*
C=CCc1ccccc1Oc1cc(OC)nc(N)n1	nt	-1	2	nt	nt	nt	nt	nt	nt	nt
O=C(Nc1ccc(Cl)cc1)c1cc2nc(-c3ccco3)cc(C(F)(F)F)n2n1	-2	0	-24	-1	-2	0	nt	nt	nt	nt
COc1ccccc1-n1c(-c2ccccc2)n[nH]c1=S	-4	-5	-14	1	15*	0	-2	46*	-7	26*
Cc1ccc(C(=O)Nc2ccc(F)cc2)cc1NC1=NC2CS(=O)(=O)CC2S1 (stereo not drawn)	0	3	-10	nt	1	nt	nt	nt	nt	nt
CC(C)N(Cc1ccccc1)C(=O)COC(=O)c1cnc(Cl)c(Cl)c1	nt	-2	3	nt	nt	nt	nt	nt	nt	nt
SMILES	IMP-1 inh-1	CRFBP-R2 agonist	CRFBP-R2 block	TRPML3 agonist	VIM-2 inhibitor	zfTRPN1 agonist	IMP-1 inh-2	VIM-2 FRET inh	TEM-1 inh	VIM-2 confirm 2
Cc1csc(NC(=O)Cc2ccc(Cl)cc2)n1	nt	-2	-3	nt	nt	nt	nt	nt	nt	nt
Cc1cc(NCCCN)nc(-c2ccccc2O)n1	-4	1	2	0	36*	1	-3	-1	-7	54*
COc1ccc(-c2c[n+]3c4n2CCCCC4=C(c2ccc(Br)cc2)C3)cc1	-4	2	17	0	14*	-1	-1	-5	2.5*	13*
C[C@@H]1C(=O)OC[C@H]1NC(=O)OCc1ccccc1	nt	-1	-3	nt	nt	nt	nt	nt	nt	nt
Cc1cccc(Nc2c3c(nc4ccccc24)CCC3)c1	-4	-6	-2	0	7	2	nt	nt	nt	nt
O=C(O)c1ccc(N=NNc2cccc([N+](=O)[O-])c2)cc1	-3	-2	4	1	-4	0	nt	nt	nt	nt
O=c1c(-c2n[nH]c(=S)n2-c2ccccc2)cccn1Cc1cccc(Cl)c1	-4	-1	4	0	25*	-1	-3	48*	-9	31*
